From ChEMBL document CHEMBL1926577, “Novel 1,3,4-heterodiazole analogues: synthesis and in-vitro antitumor activity” (2012)

What was measured:
Assay type in all cases: functional
NCI-H23 = test: Growth inhibition of human NCI-H23 cells at 10 uM after 48 hrs by coulter counter method; details: NCI-H23, 48 h, read-out: GI
In short: (§1)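 NCI 60-cell-line panel, single dose. Compound dissolved first in DMSO, then diluted in phosphate-buffered saline so that every final dilution held under 1% DMSO. Duplicate wells received cells at 6 × 10⁴ cells/ml. Controls held PBS/DMSO at the same dilution. Plates were incubated 48 h at 37 °C under 5% CO₂. Cells were then diluted 10-fold in saline and counted on a Coulter counter, with counts corrected for the dilution. Results are given as percent growth inhibition.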

Malme-3M = test: Growth inhibition of human MALME-3M cells at 10 uM after 48 hrs by coulter counter method; details: read-out: GI; in short: as §1
SNB-19 = test: Growth inhibition of human SNB19 cells at 10 uM after 48 hrs by coulter counter method; details: SNB-19, 48 h, read-out: GI; in short: as §1
SK-MEL-5 = test: Growth inhibition of human SK-MEL-5 cells at 10 uM after 48 hrs by coulter counter method; details: SK-MEL-5, 48 h, read-out: GI; in short: as §1
UO-31 = test: Growth inhibition of human UO31 cells at 10 uM after 48 hrs by coulter counter method; details: UO-31, 48 h, read-out: GI; in short: as §1
A498 = test: Growth inhibition of human A498 cells at 10 uM after 48 hrs by coulter counter method; details: A498, 48 h, read-out: GI; in short: as §1
LOX IMVI = test: Growth inhibition of human LOXIMVI cells at 10 uM after 48 hrs by coulter counter method; details: read-out: GI; in short: as §1
OVCAR-8 = test: Growth inhibition of human OVCAR8 cells at 10 uM after 48 hrs by coulter counter method; details: OVCAR-8, 48 h, read-out: GI; in short: as §1
HCT-116 = test: Growth inhibition of human HCT116 cells at 10 uM after 48 hrs by coulter counter method; details: HCT-116, 48 h, read-out: GI; in short: as §1
SK-MEL-28 = test: Growth inhibition of human SK-MEL-28 cells at 10 uM after 48 hrs by coulter counter method; details: SK-MEL-28, 48 h, read-out: GI; in short: as §1
786-0 = test: Growth inhibition of human 786-0 cells at 10 uM after 48 hrs by coulter counter method; details: 786-0, 48 h, read-out: GI; in short: as §1
EKVX = test: Growth inhibition of human EKVX cells at 10 uM after 48 hrs by coulter counter method; details: read-out: GI; in short: as §1
RPMI-8226 = test: Growth inhibition of human RPMI8226 cells at 10 uM after 48 hrs by coulter counter method; details: RPMI-8226, 48 h, read-out: GI; in short: as §1
MDA-MB-435 = test: Growth inhibition of human MDA-MB-435 cells at 10 uM after 48 hrs by coulter counter method; details: MDA-MB-435, 48 h, read-out: GI; in short: as §1
NCI-H322M = test: Growth inhibition of human NCI-H322M cells at 10 uM after 48 hrs by coulter counter method; details: read-out: GI; in short: as §1
U-251 = test: Growth inhibition of human U251 cells at 10 uM after 48 hrs by coulter counter method; details: U-251, 48 h, read-out: GI; in short: as §1
SF-268 = test: Growth inhibition of human SF268 cells at 10 uM after 48 hrs by coulter counter method; details: SF-268, 48 h, read-out: GI; in short: as §1
IGROV-1 = test: Growth inhibition of human IGROV1 cells at 10 uM after 48 hrs by coulter counter method; details: IGROV-1, 48 h, read-out: GI; in short: as §1
CAKI-1 = test: Growth inhibition of human Caki1 cells at 10 uM after 48 hrs by coulter counter method; details: CAKI-1, 48 h, read-out: GI; in short: as §1
SK-MEL-2 = test: Growth inhibition of human SK-MEL-2 cells at 10 uM after 48 hrs by coulter counter method; details: SK-MEL-2, 48 h, read-out: GI; in short: as §1
M14 = test: Growth inhibition of human M14 cells at 10 uM after 48 hrs by coulter counter method; details: M14, 48 h, read-out: GI; in short: as §1
KM12 = test: Growth inhibition of human KM12 cells at 10 uM after 48 hrs by coulter counter method; details: KM12, 48 h, read-out: GI; in short: as §1
UACC-62 = test: Growth inhibition of human UACC62 cells at 10 uM after 48 hrs by coulter counter method; details: UACC-62, 48 h, read-out: GI; in short: as §1
BT-549 = test: Growth inhibition of human BT549 cells at 10 uM after 48 hrs by coulter counter method; details: BT-549, 48 h, read-out: GI; in short: as §1
HCT-15 = test: Growth inhibition of human HCT15 cells at 10 uM after 48 hrs by coulter counter method; details: HCT-15, 48 h, read-out: GI; in short: as §1
MOLT-4 = test: Growth inhibition of human MOLT4 cells at 10 uM after 48 hrs by coulter counter method; details: MOLT-4, 48 h, read-out: GI; in short: as §1
SN12C = test: Growth inhibition of human SN12C cells at 10 uM after 48 hrs by coulter counter method; details: read-out: GI; in short: as §1
UACC-257 = test: Growth inhibition of human UACC257 cells at 10 uM after 48 hrs by coulter counter method; details: UACC-257, 48 h, read-out: GI; in short: as §1
SNB-75 = test: Growth inhibition of human SNB75 cells at 10 uM after 48 hrs by coulter counter method; details: SNB-75, 48 h, read-out: GI; in short: as §1
HL-60(TB) = test: Growth inhibition of human HL-60(TB) cells at 10 uM after 48 hrs by coulter counter method; details: HL-60, 48 h, read-out: GI
In short: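 Single-dose screen on the NCI 60-line panel (leukemia subpanel). Compound is dissolved in DMSO and diluted in PBS, with final DMSO below 1%. Duplicate wells hold 6 × 10⁴ cells/ml at 37 °C, 5% CO₂, for 48 h. Cells are counted by Coulter counter after 10-fold saline dilution. Read-out is percent growth versus PBS/DMSO controls, expressed as % growth inhibition.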

T47D = test: Growth inhibition of human T47D cells at 10 uM after 48 hrs by coulter counter method; details: read-out: GI; in short: as §1
SR = test: Growth inhibition of human SR cells at 10 uM after 48 hrs by coulter counter method; details: read-out: GI; in short: as §1
HT-29 = test: Growth inhibition of human HT-29 cells at 10 uM after 48 hrs by coulter counter method; details: HT-29, 48 h, read-out: GI; in short: as §1
ACHN = test: Growth inhibition of human ACHN cells at 10 uM after 48 hrs by coulter counter method; details: read-out: GI; in short: as §1
A549 = test: Growth inhibition of human A549 cells at 10 uM after 48 hrs by coulter counter method; details: A549, 48 h, read-out: GI; in short: as §1
K562 = test: Growth inhibition of human K562 cells at 10 uM after 48 hrs by coulter counter method; details: K562, 48 h, read-out: GI; in short: as §1
TK-10 = test: Growth inhibition of human TK10 cells at 10 uM after 48 hrs by coulter counter method; details: TK-10, 48 h, read-out: GI; in short: as §1
NCI-H226 = test: Growth inhibition of human NCI-H226 cells at 10 uM after 48 hrs by coulter counter method; details: NCI-H226, 48 h, read-out: GI; in short: as §1
NCI-H522 = test: Growth inhibition of human NCI-H522 cells at 10 uM after 48 hrs by coulter counter method; details: NCI-H522, 48 h, read-out: GI; in short: as §1
NCI/ADR-RES = test: Growth inhibition of human NCI/ADR-RES cells at 10 uM after 48 hrs by coulter counter method; details: read-out: GI; in short: as §1
CCRF-CEM = test: Growth inhibition of human CCRF-CEM cells at 10 uM after 48 hrs by coulter counter method; details: read-out: GI; in short: as §1
MDA-MB-468 = test: Growth inhibition of human MDA-MB-468 cells at 10 uM after 48 hrs by coulter counter method; details: MDA-MB-468, 48 h, read-out: GI; in short: as §1
PC-3 = test: Growth inhibition of human PC3 cells at 10 uM after 48 hrs by coulter counter method; details: PC-3, 48 h, read-out: GI; in short: as §1
SF-295 = test: Growth inhibition of human SF295 cells at 10 uM after 48 hrs by coulter counter method; details: SF-295, 48 h, read-out: GI; in short: as §1
MCF7 = test: Growth inhibition of human MCF7 cells at 10 uM after 48 hrs by coulter counter method; details: MCF7, 48 h, read-out: GI; in short: as §1

Measured: inhibition of growth at 10 µM

O=C1CN2N=C(c3ccccc3)OC2=N1
14.7%: SF-295
20.4%: UO-31
< 10%: NCI-H23 | Malme-3M | SNB-19 | SK-MEL-5 | LOX IMVI | OVCAR-8 | HCT-116 | SK-MEL-28 | 786-0 | EKVX | RPMI-8226 | MDA-MB-435 | NCI-H322M | U-251 | SF-268 | IGROV-1 | SK-MEL-2 | M14 | KM12 | UACC-62 | BT-549 | HCT-15 | MOLT-4 | SN12C | UACC-257 | SNB-75 | HL-60(TB) | T47D | SR | HT-29 | ACHN | A549 | K562 | TK-10 | NCI-H226 | NCI-H522 | NCI/ADR-RES | CCRF-CEM | MDA-MB-468 | PC-3 | MCF7
10.9%: A498
21.2%: CAKI-1
